# OXTR agonist: agonists of human oxytocin receptor; AID 2435; 320,000 tested, 0.32% active; CHO-OTR cells, Fluo-8 calcium fluorescence; normalized: DMSO 0%, oxytocin 100%; activation, % at 3 µM; P30559;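 active = activation above the mean of all tested compounds plus 3 SD, cutoff set per screening run, cut at about 20% in these data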;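 also: peak over basal fluorescence ratio from a 100 s FLIPR kinetic read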
# TRPML3 agonist: human mucolipin-3 channel agonism; 220,000 tested, 0.29% active; AID 1448; HEK293 TRPML3-YFP, Fluo-8 calcium fluorescence; 100% = the carbachol control signal; activation, % at 3 µM; Q8TDD5;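 active = activation above its plate's cutoff, the mean activation of the plate's test wells plus 3 SD, cut at about 12% in these data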;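 also: 0% = DMSO only wells and 100% = carbachol wells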
#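 Test system – HEK293 line with stable expression of human TRPML3-YFP channel · Control set – carbachol 87 µM final as high control (100%), DMSO as low control (0%) · Signal – Fluo-8 calcium dye fluorescence, ex 470-495, em 515-575 nm · Incubation – 1-h 37 °C dye load, 5-s basal, 120-s post-compound reads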
# OXTR potentiate: potentiators of human oxytocin receptor; P30559; CHO-OTR cells, Fluo-8 calcium fluorescence, potentiator mode; 0% = oxytocin EC15, 100% = EC100; activation, % at 3 µM; 320,000 tested, 0.061% active; AID 2445;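 active = activation above that plate's cutoff, the mean activation of tested compounds plus 3 SD, cut at about 6.6% in these data, passing the limit was not always enough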;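 also: 100% uses oxytocin at 75 nM as the full agonist control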
#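 Assay system: CHO-OTR cells, human receptor / Also added: oxytocin at about EC15, sub-maximal agonist stimulus / Dosing: single dose, 3.0 µM nominal final compound concentration / Incubation: 6 min pre-incubation, 100 s read / Technique: Fluo-8 calcium dye fluorescence / Read-out: % activation vs EC15 and EC100 oxytocin / Benchmarks: EC15 oxytocin low, 75 nM oxytocin high / Replicates: singlicate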
# CRFR2-BP ag: agonists of human CRF-binding protein/CRF-R2 receptor complex; activation, % at 13.2 µM; HEK293 CRF-R2/CRF-BP, calcium dye fluorescence (FLIPR); percent of saturating CRF peptide response; 350,000 tested, 0.46% active;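 active = activation of at least 50%, plus an integration ratio under a set limit after plate pattern correction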;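 also: plate controls were neutral control wells without compound for no effect and CRF at EC100 for full effect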
# zfTRPN1 agonist: agonists of zebrafish TRPN1 channel | HEK293 zebrafish TRPN1-YFP, Fluo-8 calcium fluorescence; 100% = response to 87 µM carbachol | 220,000 tested, 0.18% active | activation, % at 3 µM | AID 1424;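 active = activation above its plate's cutoff, the mean activation of test wells on that plate plus 3 SD, cut at about 19% in these data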;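 also: 0% = DMSO alone and 100% = 87 µM carbachol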
#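 Material – zebrafish TRPN1-YFP in HEK293 cells · Doses – 3 µM single point · Schedule – dye 1 h 37 °C plus 30 min RT · Signal – Fluo-8 calcium fluorescence, excitation 470-495 nm, emission 515-575 nm · Read-out – % activation versus carbachol response · Control set – carbachol high, DMSO low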
# V1aR counter: activates human V1a receptor in oxytocin agonist counter-screen; AID 2797; activation, % at 3 µM; CHO-V1R cells, Fluo-8 calcium fluorescence, agonist mode; 0% DMSO, 100% 3 nM vasopressin; 320,000 tested, 0.25% active; P37288;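 active = activation above the mean activation of all tested compounds plus 3 SD, per screening run, cut at about 20% in these data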;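 also: signal is peak over basal fluorescence ratio across a 100 second FLIPR read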
# Target sequence (P37288 whole entry, looked up): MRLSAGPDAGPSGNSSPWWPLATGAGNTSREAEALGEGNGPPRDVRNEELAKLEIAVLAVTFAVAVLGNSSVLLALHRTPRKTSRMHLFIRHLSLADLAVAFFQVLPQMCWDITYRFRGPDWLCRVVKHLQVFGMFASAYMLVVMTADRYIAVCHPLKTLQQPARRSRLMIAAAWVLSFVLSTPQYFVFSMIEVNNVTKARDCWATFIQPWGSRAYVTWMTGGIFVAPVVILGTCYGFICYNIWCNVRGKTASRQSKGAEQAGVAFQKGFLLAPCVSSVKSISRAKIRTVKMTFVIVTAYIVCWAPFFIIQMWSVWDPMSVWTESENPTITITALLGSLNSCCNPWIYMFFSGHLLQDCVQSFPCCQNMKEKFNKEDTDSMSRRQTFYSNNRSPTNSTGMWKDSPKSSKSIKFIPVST
# OXTR agonist cf: human OXTR agonism, confirmation; activation, % at 3 µM; AID 434963; CHO-OTR cells, Fluo-8 calcium fluorescence, agonist; 390 tested, 20% active; shares compounds with OXTR agonist;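 active = mean activation above about 20% derived from the earlier single-dose screen, limit read from the data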;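 also: peak over minimum fluorescence ratio per well during a 100 second FLIPR read; 0% = DMSO alone and 100% = oxytocin high control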
# V1aR counter 3x: activates V1a receptor in oxytocin agonist counter-screen; shares compounds with OXTR agonist; CHO-V1R cells, Fluo-8 calcium fluorescence; activation, % at 3 µM; 390 tested, 10% active;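 active = mean activation over triplicate exceeds the hit threshold set in the earlier primary screen, cut at about 20% in these data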;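 also: peak over basal fluorescence ratio within a 100 second read; 0% = DMSO alone and 100% = 3 nM vasopressin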
# Active calls of the source: *; i = inactive; nt = no result shown; ! = not active in a repeat. Sampled rows, rich in hits. Any-hit rate of the full collection: about 0.85%.
SMILES,OXTR agonist,TRPML3 agonist,OXTR potentiate,CRFR2-BP ag,zfTRPN1 agonist,V1aR counter,OXTR agonist cf,V1aR counter 3x
COc1cc(C)cc(OC)c1OCC(=O)Nc1cc(C)on1,-3.0,nt,3.0,-0.3,nt,-0.2,nt,nt
CSc1cccc(NS(=O)(=O)c2ccc3c(c2)CCN3C(C)=O)c1,20.3*,nt,-22.9,-0.1,nt,17.0,11.3,9.9
CC(=O)Nc1ccc(S(=O)(=O)Oc2cccc(N3C(=O)C4CC=CCC4C3=O)c2)cc1 (configuration not stated),11.1,2.6,-6.5,0.7,5.0,13.0,nt,nt
CCCCCCCCCCOC(=O)Cn1c(COc2ccccc2C)[n+](C)c2ccccc21,22.5*,nt,-2.6,5.6,nt,1.0,14.7,15.8
OC(CNC1CCCCCC1)COc1cccc2ccccc12 (configuration not stated),19.9*,nt,-15.7,8.0,nt,12.1,8.5,4.8
CN1CCN(CCCN2c3ccccc3Sc3ccc(Cl)cc32)CC1,24.9*!,1.6,-17.0,i,0.5,10.5,10.9,2.6
OC(c1cc(C(F)(F)F)nc2c(C(F)(F)F)cccc12)C1CCCCN1 (configuration not stated),23.6*,nt,-16.4,18.0,nt,11.4,8.8,8.5
COc1ccc(S(=O)(=O)N2CCCN(CCC(=O)Nc3cccc(C(F)(F)F)c3)CC2)cc1,21.6*,2.3,-11.8,16.0,3.7,17.0,8.0,5.7
CC(=O)Nc1ccc(S(=O)(=O)Oc2ccc(N3C(=O)C4CCCCC4C3=O)cc2)cc1 (configuration not stated),23.7*,7.4,-10.5,-0.5,13.0,16.9,14.4,14.4
CC1(O)CC(C)(C)C(C#N)C(=O)N1 (configuration not stated),nt,nt,nt,3.0,nt,nt,nt,nt
COc1ccc(OCC(O)CNCCOc2ccccc2OC)c(C(C)(C)C)c1 (configuration not stated),22.4*,nt,-8.6,-1.0,nt,10.4,6.9,2.0
CC(Sc1n[nH]c(=O)n1Cc1ccccc1)C(=O)NCC1CCCO1 (configuration not stated),nt,nt,nt,-0.5,nt,nt,nt,nt
COC(=O)c1sc(NC(=O)c2cc(-c3ccccc3)nc3ccccc23)c(C#N)c1C,20.1*,0.1,-22.8,53.9*,2.8,11.0,17.2,13.1
CCc1ccc(OC(C)C(=O)Nc2ccc(S(=O)(=O)Nc3nccs3)cc2)cc1 (configuration not stated),19.8*,nt,-14.1,10.8,nt,10.0,5.5,7.8
O=C(O)C1(O)C[C@@H](O)C(O)[C@H](O)C1 (some centres not stated),nt,nt,nt,0.8,nt,nt,nt,nt
O=C(Nc1ccncc1)Nc1cccc(Cl)c1,8.9,nt,-7.4,3.0,nt,10.7,nt,nt
COc1ccc(-c2nnc(-c3cc4ccccc4oc3=O)o2)cc1,0.3,0.8,-4.9,-1.5,-0.4,0.4,nt,nt
CCC(C(=O)Nc1ccc(C)cc1)c1ccccc1 (configuration not stated),1.7,1.4,-5.1,6.7,1.0,3.8,nt,nt
Cc1ccc(C2=NNC(=O)C(P(=O)(c3ccccc3)c3ccccc3)C2)cc1 (configuration not stated),1.1,0.4,5.0,-0.2,-0.8,-0.4,nt,nt
CC(NCc1ccc(-c2ccccc2)cc1)C(O)c1ccccc1 (configuration not stated),22.9*,1.1,-6.2,0.0,0.0,12.0,3.2,3.6
O=C(NC1CCCC1)C(c1cccs1)N(CC1CCCO1)C(=O)Cc1cccs1 (configuration not stated),19.9*,-0.4,-13.2,-1.8,1.2,-0.6,-0.9,1.3
Cc1ccccc1NC(=S)c1ccc2ccccc2n1,-2.1,nt,-6.5,-0.5,nt,-0.5,nt,nt
CC(=O)c1sc2nc(-c3cccs3)cc(C(F)(F)F)c2c1N,27.4*,5.2,-18.0,113.2*,11.5,13.9,40.0*,52.1*
Cc1noc(C)c1C(=O)Nc1cc(S(=O)(=O)N2CCCCC2)ccc1N(C)C,nt,nt,nt,-1.3,nt,nt,nt,nt
Cc1ccccc1-c1cc(C(=O)Nc2sc(C(=O)OC(C)C)c(C)c2C#N)c2ccccc2n1,21.1*,2.1,-10.8,40.2,1.9,12.6,14.2,12.7

# Source: PubChem
